Data taken from ChEMBL document CHEMBL3399972, “Structure-activity relationships of a novel pyranopyridine series of Gram-negative bacterial efflux pump inhibitors” (Bioorg Med Chem, 2015).
≈ marks a conversion by molar mass, not a printed value. Calls of active or inactive are those of the source. Where a SMILES comes first, the peptide text is derived from it. Bridges are numbered along the chain shown (N, C = ends). [ ]: non-standard residue; d: D form. Dab = NCC[C@H](N)C(=O)O

Experiments:
[1] = Inhibition of mouse liver microsome CYP3A4 at 3 uM after 10 mins by luminescence assay; assay type: ADME; settings: microsomes
Escherichia coli [2] = experiment: Antibacterial activity against Escherichia coli at 100 uM; assay type: functional, organism-based
Escherichia coli [3] = experiment: Inhibition of multidrug resistance efflux pump in wild-type Escherichia coli AB1157 assessed as concentration required to reduce piperacillin MIC by 4-fold by checkerboard assay
Escherichia coli [4] = experiment: Inhibition of lactose permease-dependent [3H]TMG uptake in Escherichia coli HN1157 up to 20 uM
In short: (§1)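 Proton motive force probed in E. coli HN1157 by LacY permease-mediated accumulation of [methyl-3H] thiogalactopyranoside (stock 1 mCi/ml, 7 Ci/mmol), compounds tested at concentrations up to 20 µM.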

Escherichia coli [5] = experiment: Inhibition of multidrug resistance efflux pump in Escherichia coli assessed as concentration required to reduce levofloxacin MIC by 4-fold by checkerboard assay
[6] = Metabolic stability in human liver microsomes assessed as compound remaining at 25 uM after 60 mins by HPLC analysis in presence of NADPH; assay type: ADME; settings: read-out: Stability
In short: (§2)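 Human or mouse liver microsomes at 0.5 mg/mL in 100 mM potassium phosphate pH 7.4 with 3 mM MgCl2, test compound 25 µM final, with or without (control) 2 mM NADPH; 37 °C for one hour, then stopped with equal volume acetonitrile containing 0.1% trifluoroacetic acid. Value: peak area with NADPH relative to no-NADPH control, as percent remaining.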

[7] = Metabolic stability in mouse liver microsomes assessed as compound remaining at 25 uM after 60 mins by HPLC analysis in presence of NADPH; assay type: ADME; settings: read-out: Stability; in short: as §2
HeLa = experiment: Cytotoxicity against human HeLa cells; assay type: cell-based
Escherichia coli [8] = experiment: Inhibition of lactose permease in Escherichia coli HN1157 assessed as [3H]TMG accumulation up to 20 uM relative to control; in short: as §1
[9] = Aqueous solubility of the compound by nephlometric method; assay type: physicochemical
In short: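 Maximum solubility in water, measured by nephelometry.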

Escherichia coli [10] = experiment: Effect on outer membrane permeability in AcrAB-deficient Escherichia coli HN1159 assessed as influx of nitrocefin at 20 uM; assay type: functional
Escherichia coli [11] = experiment: Inhibition of lactose permease in Escherichia coli HN1157 assessed as [3H]TMG accumulation up to 100 uM relative to control
Escherichia coli [12] = experiment: Antibacterial activity against TolC-deficient Escherichia coli AB1157; assay type: functional
In short: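 MIC determined following CLSI guidelines, with modifications from the authors' earlier work, in the TolC-deficient mutant of E. coli AB1157.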

Escherichia coli [13] = experiment: Antibacterial activity against wild-type Escherichia coli AB1157; assay type: functional
In short: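 MIC determined according to CLSI guidelines, with modifications described in earlier work.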

Enterobacteriaceae = experiment: Antimicrobial activity against Enterobacteriaceae; assay type: functional
Escherichia coli [14] = experiment: Effect on outer membrane permeability in AcrAB-deficient Escherichia coli HN1159 assessed as influx of nitrocefin at 20 ug/ml; assay type: functional

CC1CN(c2nc(SCCc3ccc(NC(=N)N)cc3)c(C#N)c3c2COC(C)(C)C3)CC(C)O1 (stereo unspecified)
inhibition (INH) [1]: 9% | Activity (Escherichia coli [2]): inactive | INH (Escherichia coli [3]): 0.8 µM | inhibition (Escherichia coli [4]): inactive | INH (Escherichia coli [5]): 0.8 µM | remaining at 1 h, 25 µM [6]: 90% | remaining at 1 h, 25 µM [7]: 90% | CC50 (HeLa): 12 µM | [3H]TMG accumulation relative to control (Escherichia coli [8]): 86% | solubility kinetic [9]: 100 µM (≈ 49.5 µg/mL)

COc1cccc(CCSc2nc(N3CCOCC3)c3c(c2C#N)CC(C)(C)OC3)c1
inhibition (INH) [1]: 29% | Activity (Escherichia coli [2]): inactive | INH (Escherichia coli [3]): 1.6 µM | inhibition (Escherichia coli [4]): inactive | INH (Escherichia coli [5]): 2.4 µM | remaining at 1 h, 25 µM [6]: 8% | remaining at 1 h, 25 µM [7]: 0% | CC50 (HeLa): > 100 µM | [3H]TMG accumulation relative to control (Escherichia coli [8]): 99% | Activity (Escherichia coli [10]): 94% | solubility kinetic [9]: 50 µM (≈ 22 µg/mL)

CC1CN(c2nc(SCCc3cccc(F)c3)c(C#N)c3c2COC(C)(C)C3)CC(C)O1 (stereo unspecified)
Activity (Escherichia coli [2]): inactive | INH (Escherichia coli [3]): 1.6 µM | inhibition (Escherichia coli [4]): inactive | INH (Escherichia coli [5]): 1.6 µM | CC50 (HeLa): > 100 µM | [3H]TMG accumulation relative to control (Escherichia coli [8]): 103% | Activity (Escherichia coli [10]): 99%

CC(=O)Nc1ccc(CCSc2nc(N3CC(C)OC(C)C3)c3c(c2C#N)CC(C)(C)OC3)cc1 (stereo unspecified)
inhibition (INH) [1]: 61% | Activity (Escherichia coli [2]): inactive | INH (Escherichia coli [3]): 0.1 µM | inhibition (Escherichia coli [4]): inactive | INH (Escherichia coli [5]): 0.1 µM | remaining at 1 h, 25 µM [6]: 37% | remaining at 1 h, 25 µM [7]: 0% | CC50 (HeLa): 60.5 µM | [3H]TMG accumulation relative to control (Escherichia coli [8]): 97% | Activity (Escherichia coli [10]): 100% | solubility kinetic [9]: 50 µM (≈ 24.7 µg/mL)

COCCN1CCN(c2nc(SCCc3ccc(OC)c(OC)c3)c(C#N)c3c2COC(C)(C)C3)CC1
inhibition (INH) [1]: 48% | Activity (Escherichia coli [2]): inactive | INH (Escherichia coli [3]): 0.4 µM | inhibition (Escherichia coli [4]): inactive | INH (Escherichia coli [5]): 1.6 µM | remaining at 1 h, 25 µM [6]: 20% | remaining at 1 h, 25 µM [7]: 13% | CC50 (HeLa): 38.8 µM | [3H]TMG accumulation relative to control (Escherichia coli [8]): 100% | Activity (Escherichia coli [10]): 100% | solubility kinetic [9]: ≥ 100 µM

COCCN1CCN(c2nc(SCCc3ccc(OC)cc3)c(C#N)c3c2COC(C)(C)C3)CC1
inhibition (INH) [1]: 42% | Activity (Escherichia coli [2]): inactive | INH (Escherichia coli [3]): 3.1 µM | inhibition (Escherichia coli [4]): inactive | INH (Escherichia coli [5]): 6.3 µM | remaining at 1 h, 25 µM [7]: 17% | CC50 (HeLa): 34.8 µM | [3H]TMG accumulation relative to control (Escherichia coli [8]): 103% | Activity (Escherichia coli [10]): 94% | solubility kinetic [9]: ≥ 100 µM

CC1CN(c2nc(SCCc3cccnc3)c(C#N)c3c2COC(C)(C)C3)CC(C)O1 (stereo unspecified)
inhibition (INH) [1]: 0% | Activity (Escherichia coli [2]): inactive | INH (Escherichia coli [3]): 3.1 µM | inhibition (Escherichia coli [4]): inactive | INH (Escherichia coli [5]): 12.5 µM | remaining at 1 h, 25 µM [6]: 53% | remaining at 1 h, 25 µM [7]: 19% | CC50 (HeLa): 42.6 µM | Activity (Escherichia coli [10]): 86% | solubility kinetic [9]: ≥ 100 µM

N#CC(C#N)=NNc1cccc(Cl)c1
inhibition (Escherichia coli [11]): 3%

CC1CN(c2nc(SCCc3ccc(N)cc3)c(C#N)c3c2COC(C)(C)C3)CC(C)O1 (stereo unspecified)
inhibition (INH) [1]: 59% | Activity (Escherichia coli [2]): inactive | INH (Escherichia coli [3]): 0.8 µM | inhibition (Escherichia coli [4]): inactive | INH (Escherichia coli [5]): 0.8 µM | remaining at 1 h, 25 µM [6]: 76% | remaining at 1 h, 25 µM [7]: 72% | CC50 (HeLa): 52.2 µM | [3H]TMG accumulation relative to control (Escherichia coli [8]): 100% | Activity (Escherichia coli [10]): 102% | solubility kinetic [9]: 12 µM (≈ 5.43 µg/mL)

C[C@H]1COc2c(N3CCN(C)CC3)c(F)cc3c(=O)c(C(=O)O)cn1c23 [LEVOFLOXACIN]
MIC (Escherichia coli [12]): 0.016 µM (≈ 0.00578 µg/mL) | MIC (Escherichia coli [13]): 0.063 µM (≈ 0.0228 µg/mL)

CC1CN(c2nc(SCCc3ccc(NC(=O)OC(C)(C)C)cc3)c(C#N)c3c2COC(C)(C)C3)CC(C)O1 (stereo unspecified)
inhibition (INH) [1]: 0% | Activity (Escherichia coli [2]): inactive | INH (Escherichia coli [3]): 0.4 µM | inhibition (Escherichia coli [4]): inactive | INH (Escherichia coli [5]): 0.8 µM | remaining at 1 h, 25 µM [6]: 59% | remaining at 1 h, 25 µM [7]: 66% | CC50 (HeLa): > 100 µM | Activity (Escherichia coli [10]): 99% | solubility kinetic [9]: 100 µM (≈ 55.3 µg/mL)

C=CC(=O)Nc1ccc(CCSc2nc(N3CC(C)OC(C)C3)c3c(c2C#N)CC(C)(C)OC3)cc1 (stereo unspecified)
Activity (Escherichia coli [2]): inactive | INH (Escherichia coli [3]): 0.05 µM | inhibition (Escherichia coli [4]): inactive | INH (Escherichia coli [5]): 0.1 µM | remaining at 1 h, 25 µM [6]: 100% | remaining at 1 h, 25 µM [7]: 49% | CC50 (HeLa): 62.4 µM | [3H]TMG accumulation relative to control (Escherichia coli [8]): 99% | Activity (Escherichia coli [10]): 89% | solubility kinetic [9]: 25 µM (≈ 12.7 µg/mL)

CC1(C)Cc2c(C#N)c(SCCc3ccccc3)nc(N3CCOCC3)c2CO1
Activity (Escherichia coli [2]): inactive | INH (Escherichia coli [3]): 3.1 µM | inhibition (Escherichia coli [4]): inactive | INH (Escherichia coli [5]): 3.1 µM | remaining at 1 h, 25 µM [6]: 0% | remaining at 1 h, 25 µM [7]: 0% | CC50 (HeLa): > 100 µM | MIC (Enterobacteriaceae): ≥ 100 µM | [3H]TMG accumulation relative to control (Escherichia coli [8]): 102% | Activity (Escherichia coli [10]): 90% | solubility kinetic [9]: 12 µM (≈ 4.91 µg/mL)

CC1CN(c2nc(SCCc3ccc(NC(=O)C(F)(F)F)cc3)c(C#N)c3c2COC(C)(C)C3)CC(C)O1 (stereo unspecified)
inhibition (INH) [1]: 66% | Activity (Escherichia coli [2]): inactive | INH (Escherichia coli [3]): 1.6 µM | INH (Escherichia coli [5]): 1.6 µM | remaining at 1 h, 25 µM [6]: 90% | remaining at 1 h, 25 µM [7]: 0% | CC50 (HeLa): 64 µM | solubility kinetic [9]: 12.5 µM (≈ 6.86 µg/mL)

CCN1CCN(C(=O)N[C@@H](C(=O)N[C@@H]2C(=O)N3[C@@H]2SC(C)(C)[C@@H]3C(=O)O)c2ccccc2)C(=O)C1=O [PIPERACILLIN]
MIC (Escherichia coli [12]): 0.125 µM (≈ 0.0647 µg/mL) | MIC (Escherichia coli [13]): 4 µM (≈ 2.07 µg/mL)

CC(C)C[C@@H]1NC(=O)[C@@H](Cc2ccccc2)NC(=O)[C@H](CCN)NC(=O)[C@@H](NC(=O)[C@H](CCN)NC(=O)[C@@H](N)[C@@H](C)O)CCNC(=O)[C@H]([C@@H](C)O)NC(=O)[C@H](CCN)NC(=O)[C@H](CCN)NC1=O [POLYMYXIN B NONAPEPTIDE] (H-T[Dab][Dab][Dab][dF]L[Dab][Dab]T; lactam 3-C)
Activity (Escherichia coli [14]): 162%
